From article PMC11327602 (Heliyon, 2024)
Several values for one entry are separate records, joined by “and”; a condition that tells them apart may be missing. Equal values may be shown once.

How the values were obtained:
[1] = Superoxide anion scavenging assay; conditions: for IC50: read-out: superoxide anion scavenging IC50
[2] = biological target: Bacillus Pasteurii urease (Sporosarcina pasteurii, UniProt P41020); assay: Urease inhibition assay; assay type: biochemical; conditions: Enzyme (SEM ±) B.P Urease, IC50, mean ± SEM, 3 experiments
[3] = biological target: jack bean urease (Canavalia ensiformis, UniProt P07374); assay: Urease inhibition assay; assay type: biochemical; conditions: for IC50: Enzyme (SEM ±) J.B Urease, IC50, mean ± SEM, 3 experiments
[4] = ABTS method; conditions: for IC50: read-out: ABTS scavenging IC50
[5] = DPPH free radical scavenging activity; conditions: for IC50: read-out: DPPH scavenging IC50
[6] = biological target: α-Glucosidase (Saccharomyces cerevisiae, UniProt P53341); assay: α-Glucosidase inhibition assay; assay type: biochemical
Summary of the method: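 Test compound (200–800 μg/mL) pre-incubated 5 min at 37 °C with 2 % w/v starch (sucrose) solution in 0.2 M Tris buffer, pH 8.0. 5 mM p-nitrophenyl-α-D-glucopyranoside added intermittently, then α-glucosidase (1 U/mL), 40 min at 35 °C. Stopped with […]; absorbance read at 405 nm. % inhibition = (control − sample)/control × 100; samples above 50 % taken to IC50.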

Sequence of jack bean urease (P07374 whole entry, looked up): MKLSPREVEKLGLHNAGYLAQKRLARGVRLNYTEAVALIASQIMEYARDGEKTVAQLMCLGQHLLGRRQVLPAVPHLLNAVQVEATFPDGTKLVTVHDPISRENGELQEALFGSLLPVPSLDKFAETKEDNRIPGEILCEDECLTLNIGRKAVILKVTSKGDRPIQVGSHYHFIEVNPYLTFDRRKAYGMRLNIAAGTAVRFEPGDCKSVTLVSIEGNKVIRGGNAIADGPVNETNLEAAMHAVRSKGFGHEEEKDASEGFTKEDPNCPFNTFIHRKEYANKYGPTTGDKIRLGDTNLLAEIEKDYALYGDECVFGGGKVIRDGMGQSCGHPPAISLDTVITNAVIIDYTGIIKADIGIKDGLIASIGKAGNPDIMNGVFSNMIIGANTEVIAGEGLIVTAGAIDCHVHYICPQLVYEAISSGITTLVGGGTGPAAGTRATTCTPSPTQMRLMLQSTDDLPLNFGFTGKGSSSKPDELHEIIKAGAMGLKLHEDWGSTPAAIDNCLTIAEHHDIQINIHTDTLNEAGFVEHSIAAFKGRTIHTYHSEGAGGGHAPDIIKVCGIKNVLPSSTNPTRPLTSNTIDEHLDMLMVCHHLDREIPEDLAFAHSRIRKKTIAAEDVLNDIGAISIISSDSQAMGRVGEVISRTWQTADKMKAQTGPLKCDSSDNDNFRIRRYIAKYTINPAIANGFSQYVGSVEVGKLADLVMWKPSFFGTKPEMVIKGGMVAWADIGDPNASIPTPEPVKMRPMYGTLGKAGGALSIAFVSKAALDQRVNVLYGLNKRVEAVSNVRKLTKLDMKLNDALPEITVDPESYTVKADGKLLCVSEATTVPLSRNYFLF
Sequence of Bacillus Pasteurii urease (P41020 whole entry): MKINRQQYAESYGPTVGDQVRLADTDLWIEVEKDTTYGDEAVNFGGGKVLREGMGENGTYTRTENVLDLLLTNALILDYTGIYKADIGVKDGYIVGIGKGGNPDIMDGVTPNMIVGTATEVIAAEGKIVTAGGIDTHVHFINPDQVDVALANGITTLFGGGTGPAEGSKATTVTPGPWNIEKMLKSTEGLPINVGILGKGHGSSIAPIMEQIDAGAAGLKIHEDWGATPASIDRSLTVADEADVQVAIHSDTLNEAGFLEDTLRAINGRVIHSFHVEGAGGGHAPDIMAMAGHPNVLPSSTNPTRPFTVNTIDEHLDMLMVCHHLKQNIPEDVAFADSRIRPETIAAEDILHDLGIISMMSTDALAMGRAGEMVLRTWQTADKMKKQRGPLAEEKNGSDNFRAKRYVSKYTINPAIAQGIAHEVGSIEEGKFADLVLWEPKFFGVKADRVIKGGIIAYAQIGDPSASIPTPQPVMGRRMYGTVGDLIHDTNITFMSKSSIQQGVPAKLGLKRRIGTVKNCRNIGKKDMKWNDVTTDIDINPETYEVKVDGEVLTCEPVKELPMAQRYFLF
Sequence of Bacillus Pasteurii urease (P41021 whole entry partner): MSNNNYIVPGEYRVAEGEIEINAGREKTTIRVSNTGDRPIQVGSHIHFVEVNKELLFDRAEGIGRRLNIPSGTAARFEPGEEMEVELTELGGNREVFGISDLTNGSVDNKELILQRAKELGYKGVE
Sequence of Bacillus Pasteurii urease (P41022 whole entry partner): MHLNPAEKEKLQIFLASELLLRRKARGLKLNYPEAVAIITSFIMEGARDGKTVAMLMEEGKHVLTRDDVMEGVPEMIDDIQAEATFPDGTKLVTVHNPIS
Sequence of α-Glucosidase (P53341 whole entry): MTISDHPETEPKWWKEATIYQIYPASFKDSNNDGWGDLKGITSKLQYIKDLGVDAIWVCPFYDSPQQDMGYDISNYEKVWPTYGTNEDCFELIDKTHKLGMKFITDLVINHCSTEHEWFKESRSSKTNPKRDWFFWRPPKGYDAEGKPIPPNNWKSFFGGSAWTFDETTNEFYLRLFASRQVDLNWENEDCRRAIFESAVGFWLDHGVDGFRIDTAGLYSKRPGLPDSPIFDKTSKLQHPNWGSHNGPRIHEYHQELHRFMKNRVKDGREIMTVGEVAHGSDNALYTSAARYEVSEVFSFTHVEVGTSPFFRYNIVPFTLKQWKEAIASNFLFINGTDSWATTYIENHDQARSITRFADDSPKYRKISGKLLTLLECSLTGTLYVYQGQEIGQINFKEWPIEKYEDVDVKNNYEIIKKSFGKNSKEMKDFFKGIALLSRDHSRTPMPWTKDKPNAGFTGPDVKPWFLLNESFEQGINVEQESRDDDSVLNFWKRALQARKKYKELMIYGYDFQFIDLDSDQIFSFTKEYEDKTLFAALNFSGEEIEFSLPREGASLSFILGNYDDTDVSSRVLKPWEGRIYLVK

Compound | superoxide anion % scavenging ([1]; 25 μM) [%] | superoxide anion % scavenging ([1]; 50 μM) [%] | superoxide anion % scavenging ([1]; 75 μM) [%] | superoxide anion % scavenging ([1]; 100 μM) [%] | IC50 [1] | IC50 [2] [µM] | Types of inhibition (urease) [3] | IC50 [3] [µM] | ABTS % Scavenging ([4]; 10 μM) [%] | ABTS % Scavenging ([4]; 20 μM) [%] | ABTS % Scavenging ([4]; 30 μM) [%] | ABTS % Scavenging ([4]; 40 μM) [%] | ABTS % Scavenging ([4]; 50 μM) [%] | IC50 [4] | DPPH % Scavenging ([5]; 25 μM) [%] | DPPH % Scavenging ([5]; 50 μM) [%] | DPPH % Scavenging ([5]; 75 μM) [%] | DPPH % Scavenging ([5]; 100 μM) [%] | IC50 [5] | Type of Inhibition (α-glucosidase and α-amylase) [6] | further results
O=S(=O)(c1ccccc1)N(Cc1ccccc1)c1nccs1 [Compound 22, N-Benzyl-N-(thiazol-2-yl)benzenesulfonamide] | 35 ± 0.02 | 57 ± 0.15 | 80 ± 0.25 | 87 ± 0.15 | 40 ± 0.06 µM | 18.7 ± 0.23 | Competitive | 15.31 ± 0.09 | 12.04 ± 0.01 | 27.2 ± 0.5 | 47.03 ± 0.06 | 66.11 ± 0.31 | 86.13 ± 0.12 | 40.01 ± 0.01 µM | 31.4 ± 0.08 | 50.1 ± 0.11 | 66.1 ± 0.23 | 79.5 ± 0.05 | 57.2 ± 0.07 µM | Non-competitive | 
O=S(=O)(c1ccc(F)cc1)N(Cc1ccccc1)c1nccs1 [Compound 24, N-benzyl-4-fluoro-N-(thiazol-2-yl)benzenesulfonamide] | 33 ± 0.21 | 45 ± 0.35 | 84 ± 0.25 | 97 ± 0.15 | 59 ± 0.16 µM | 40.88 ± 0.26 | Competitive | 32.11 ± 0.13 | 25.11 ± 0.11 | 33.6 ± 0.55 | 44.31 ± 0.17 | 48.23 ± 0.51 | 76.23 ± 0.22 | 42.12 ± 0.21 µM | 21.3 ± 0.18 | 44.1 ± 0.55 | 75.1 ± 0.30 | 89.4 ± 0.35 | 62.5 ± 0.07 µM | Non-competitive | inhibition against both enzymes (α-glucosidase and α-amylase), in words [6]: weak inhibition
COc1ccc(S(=O)(=O)N(Cc2ccccc2)c2nccs2)cc1 [Compound 20, N-Benzyl-4-methoxy-N-(thiazol-2-yl)benzenesulfonamide] | 31 ± 0.02 | 54 ± 0.12 | 79 ± 0.22 | 85 ± 0.25 | 40 ± 0.06 µM | 22.1 ± 0.35 | Competitive | 20.6 ± 0.41 | 15.04 ± 0.2 | 22.02 ± 0.05 | 45.08 ± 0.06 | 61.01 ± 0.03 | 82.03 ± 0.07 | 38.01 ± 0.06 µM | 35.2 ± 0.1 | 49.2 ± 0.01 | 56.3 ± 0.83 | 80.2 ± 0.01 | 43.5 ± 0.03 µM | Non-competitive | 
C=CCN(c1nccs1)S(=O)(=O)c1ccc(F)cc1 [Compound 31, N-Allyl-4-fluoro-N-(thiazol-2-yl)benzenesulfonamide] | 25 ± 0.11 | 46 ± 0.05 | 79 ± 0.33 | 104 ± 0.22 | 60 ± 0.05 µM | 51.39 ± 0.11 | Non-competitive | 46.02 ± 0.05 | 29.31 ± 0.2 | 37.15 ± 0.28 | 41.11 ± 0.39 | 47.12 ± 0.17 | 73.04 ± 0.12 | 46.13 ± 0.13 µM | 34.02 ± 0.1 | 43.1 ± 0.13 | 73.2 ± 0.5 | 90.5 ± 0.11 | 66.3 ± 0.2 µM | Non-competitive | 
COc1ccc(S(=O)(=O)N(C)c2nccs2)cc1 [Compound 34, 4-Methoxy-N-methyl-N-(thiazol-2-yl)benzenesulfonamide] | 18.2 ± 0.01 | 39.6 ± 0.2 | 69.4 ± 0.2 | 89.8 ± 0.03 | 52.1 ± 0.01 µM | 18.7 | Competitive | 16 ± 0.21 | 27.2 ± 0.01 | 35.6 ± 0.2 | 46.4 ± 0.2 | 69.8 ± 0.03 | 80.1 ± 0.08 | 47.1 µM | 29.2 ± 0.01 | 69.6 ± 0.2 | 78.4 ± 0.2 | 94.8 ± 0.03 | 45.5 ± 0.05 µM | Non-competitive | inhibition against both enzymes (α-glucosidase and α-amylase), in words [6]: weak inhibition
C=CCN(c1nccs1)S(=O)(=O)c1ccc(C)cc1 [Compound 26, N-Allyl-4-methyl-N-(thiazol-2-yl)benzenesulfonamide] | 27 ± 0.07 | 63 ± 0.01 | 73 ± 0.11 | 94 ± 0.51 | ~36 µM and 36 µM | 38.2 ± 0.36 | Non-competitive | 30.11 ± 0.07 | 09.02 ± 0.03 | 24.03 ± 0.01 | 43.08 ± 0.09 | 75.07 ± 0.02 | 96.06 ± 0.21 | ~33 µM and 33 µM | 43.2 ± 0.8 | 74.8 ± 0.3 | 88.5 ± 0.1 | 99.2 ± 0.2 | ~38.3 µM and 38.3 µM | Competitive | 
Cc1ccc(S(=O)(=O)N(C)c2nccs2)cc1 [Compound 33, N,4-Dimethyl-N-(thiazol-2-yl)benzenesulfonamide] | 20 ± 0.01 | 51 ± 0.03 | 60 ± 0.15 | 99 ± 0.18 | 38 ± 0.55 µM | 25.09 ± 0.14 | Non-competitive | 22.1 ± 0.29 | 29.02 ± 0.08 | 41.07 ± 0.03 | 49.08 ± 0.01 | 72.02 ± 0.07 |  | ~35.1 µM | 30.2 ± 0.2 | 37.4 ± 0.1 | 65.6 ± 0.01 | 88.3 ± 0.2 | ~34.4 µM and 34.4 µM | Competitive | inhibition against both enzymes (α-glucosidase and α-amylase), in words [6]: weak inhibition
Cc1ccc(S(=O)(=O)N(Cc2ccccc2)c2nccs2)cc1 [Compound 19, N-Benzyl-4-methyl-N-(thiazol-2-yl)benzenesulfonamide] | 32 ± 0.07 | 59 ± 0.25 | 80 ± 0.11 | 88 ± 0.01 | 42 ± 0.15 µM | 29.05 ± 0.01 | Competitive | 26.15 ± 0.02 | 18.01 ± 0.09 | 37.05 ± 0.04 | 41.09 ± 0.01 | 69.02 ± 0.03 | 89.03 ± 0.91 | 37.01 ± 0.04 µM | 39.1 ± 0.2 | 65.8 ± 0.03 | 89.6 ± 0.11 | 95.1 ± 0.41 | 40.01 ± 0.01 µM | Competitive | 
